Blank lines part the entries; values can stand above or below the molecule they belong to. Active and inactive are the calls of the source. No cut-off for these calls is given here.
Experiments:
Tubulin = assay: Inhibition of tubulin polymerization (unknown origin) incubated for 15 mins followed by GTP addition and measured for 20 mins by spectrophotometry; format: protein-complex assay, Homo sapiens
Summary of the method: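 Tubulin assembly assay with tubulin at 10 µM. IC50 for inhibition of polymerization; run in duplicate or triplicate.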

MCF7 = assay: Cytotoxicity against human MCF7 cells assessed as reduction in cell growth incubated for 96 hrs by MTT assay; format: functional, cell-based; conditions: MCF7, 96 h
Summary of the method: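 Growth inhibition of human breast carcinoma cells, reported as IC50; run in duplicate or triplicate.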

Tubulin (Homo sapiens) = Tubulin (Homo sapiens) (UniProt P68371+Q9H4B7+P0DPH7+P68366+Q13509+Q71U36+P04350+Q3ZCM7+P07437+P68363+Q9BQE3+Q6PEY2+Q13885+Q9BVA1+Q9BUF5); assay: Inhibition of [3H]colchicine binding to tubulin (unknown origin) at 5 uM incubated for 10 mins by DEAE-cellulose filter method relative to control; format: protein-complex assay
KU812 cell line = assay: Cytotoxicity against human KU812 cells expressing IM- sensitive wild type Bcr/Abl assessed as reduction in cell viability incubated for 48 hrs by MTT assay; format: functional, cell-based; conditions: KU812, 48 h
[1] = Cytotoxicity against human LAMA84-s cells expressing IM-sensitive wild type Bcr/Abl assessed as reduction in cell viability incubated for 48 hrs by MTT assay; format: functional, cell-based
[2] = Cytotoxicity against IM resistant human LAMA84-r cells assessed as reduction in cell viability incubated for 48 hrs by MTT assay; format: functional, cell-based
KBM5 [3] = assay: Cytotoxicity against human KBM5 cells expressing IM- sensitive wild type Bcr/Abl assessed as reduction in cell viability incubated for 48 hrs by MTT assay; format: functional, cell-based; conditions: KBM5, 48 h
KBM5 [4] = assay: Cytotoxicity against human KBM5 cells expressing IM-resistant Bcr/Abl T315I mutant assessed as reduction in cell viability incubated for 48 hrs by MTT assay; format: functional, cell-based; conditions: KBM5, 48 h
[5] = (§1) Cytotoxicity against human U343MG cells assessed as reduction in cell viability incubated for 72 hrs by MTS assay; format: functional, cell-based; conditions: U-343MG
Summary of the method: (§2)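 Increasing concentrations applied to glioblastoma and neuroblastoma lines to give dose-response viability curves; cytotoxic IC50 from triplicate experiments. Incubation 48 h, except U343MG at 72 h.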

Homo sapiens = organism: Homo sapiens; assay: as §1; format: functional, cell-based; summary of the method: as §2
U-87 MG = assay: Cytotoxicity against human U87MG cells assessed as reduction in cell viability incubated for 48 hrs by MTS assay; format: functional, cell-based, U-87MG ATCC; conditions: for inhibition: U-87MG ATCC; summary of the method: as §2
T98G = assay: Cytotoxicity against human T98G cells assessed as reduction in cell viability incubated for 48 hrs by MTS assay; format: functional, cell-based; summary of the method: as §2
[6] = Cytotoxicity against human SK-N-BE cells assessed as reduction in cell viability incubated for 48 hrs by MTT assay; format: functional, cell-based; summary of the method: as §2
[7] = Cytotoxicity against human SK-N-BE(2)C cells assessed as reduction in cell viability incubated for 48 hrs by MTT assay; format: functional, cell-based; summary of the method: as §2
HCT-116 = assay: Cytotoxicity against human HCT116 cells assessed as reduction in cell viability incubated for 48 hrs by MTT assay; format: functional, cell-based; conditions: for IC50: HCT-116, 48 h
HT-29 = assay: Cytotoxicity against human HT-29 cells assessed as reduction in cell viability incubated for 48 hrs by MTT assay; format: functional, cell-based; conditions: for IC50: HT-29, 48 h
SW480 = assay: Cytotoxicity against human SW480 cells assessed as reduction in cell viability incubated for 48 hrs by MTT assay; format: functional, cell-based; conditions: for IC50: SW480, 48 h
SW-620 = assay: Cytotoxicity against human SW620 cells assessed as reduction in cell viability incubated for 48 hrs by MTT assay; format: functional, cell-based; conditions: for IC50: SW-620, 48 h
T-24 = assay: Cytotoxicity against human T24 cells assessed as reduction in cell viability incubated for 48 hrs by MTT assay; format: functional, cell-based; conditions: T-24, 48 h
PBMC = assay: Cytotoxicity against human PBMC assessed as cell viability by MTT assay; format: cell-based
KBM5 [8] = assay: Induction of apoptotic cell death in human KBM5 cells expressing IM-sensitive wild type Bcr/Abl at 10 nM incubated for 48 hrs by Annexin V-staining based flow cytometry; format: functional
Summary of the method: (§3)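 KBM5-WT and KBM5-T315I cells exposed 48 h to 10 nM test compound alone or combined with 10 nM nilotinib (nilotinib alone as comparator). Apoptotic cells quantified by annexin V staining and flow cytometry; triplicate.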

KBM5 [9] = assay: Induction of apoptotic cell death in human KBM5 cells expressing IM-resistant Bcr/Abl T315I mutant at 10 nM incubated for 48 hrs by Annexin V-staining based flow cytometry; format: functional; summary of the method: as §3

SMILES: Cc1cn(-c2cc(NC(=O)c3ccc(C)c(Nc4nccc(-c5cccnc5)n4)c3)cc(C(F)(F)F)c2)cn1 [NILOTINIB]
IC50 (KU812 cell line): 10 nM | IC50 [1]: 11 nM | IC50 [2]: 126 nM | IC50 (KBM5 [3]): 12 nM | IC50 (KBM5 [4]): 2420 nM | Activity (KBM5 [8]): Active | Activity (KBM5 [9]): Active

SMILES: COc1cc(C(=O)c2cn(-c3cccc(N)c3)cc2-c2ccccc2F)cc(OC)c1OC
IC50 (Tubulin): 500 nM | IC50 (MCF7): 17 nM | inhibition (Tubulin (Homo sapiens)): 90% | IC50 (KU812 cell line): 14 nM | IC50 [1]: 15 nM | IC50 [2]: 14 nM | IC50 (KBM5 [3]): 18 nM | IC50 (KBM5 [4]): 22 nM | Emax [5]: 31% | IC50 [5]: 68.9 to 69 nM | inhibition (Homo sapiens): Dose-dependent effect | Emax (U-87 MG): 22% | IC50 (U-87 MG): 61 to 61.4 nM | inhibition (U-87 MG): Dose-dependent effect | Emax (T98G): 38.4% | IC50 (T98G): 54 to 54.4 nM | inhibition (T98G): Dose-dependent effect | IC50 [6]: 244 nM | IC50 [7]: 106 nM | inhibition (HCT-116): Dose-dependent effect | IC50 (HCT-116): 42 nM | inhibition (HT-29): Dose-dependent effect | IC50 (HT-29): 56 nM | inhibition (SW480): Dose-dependent effect | IC50 (SW480): 162 nM | inhibition (SW-620): Dose-dependent effect | IC50 (SW-620): 123 nM | IC50 (T-24): 34 nM | Activity (PBMC): Non-Toxic

SMILES: COc1cc(C(=O)c2cn(-c3cccc(N)c3)cc2-c2ccccc2[N+](=O)[O-])cc(OC)c1OC
IC50 (Tubulin): 710 nM | IC50 (MCF7): 14 nM | inhibition (Tubulin (Homo sapiens)): 82% | IC50 (KU812 cell line): 16 nM | IC50 [1]: 18 nM | IC50 [2]: 20 nM | IC50 (KBM5 [3]): 15 nM | IC50 (KBM5 [4]): 21 nM | Emax [5]: 35.3% | IC50 [5]: 30 to 30.2 nM | inhibition (Homo sapiens): Dose-dependent effect | Emax (U-87 MG): 32.4% | IC50 (U-87 MG): 29.9 to 30 nM | inhibition (U-87 MG): Dose-dependent effect | Emax (T98G): 26.7% | IC50 (T98G): 34.6 to 35 nM | inhibition (T98G): Dose-dependent effect | IC50 [6]: 311 nM | IC50 [7]: 132 nM | inhibition (HCT-116): Dose-dependent effect | IC50 (HCT-116): 44 nM | inhibition (HT-29): Dose-dependent effect | IC50 (HT-29): 51 nM | inhibition (SW480): Dose-dependent effect | IC50 (SW480): 164 nM | inhibition (SW-620): Dose-dependent effect | IC50 (SW-620): 38 nM | IC50 (T-24): 12 nM | Activity (PBMC): Non-Toxic

SMILES: COc1cc(C(=O)c2cn(-c3ccccc3)cc2-c2cc(F)ccc2F)cc(OC)c1OC
IC50 (Tubulin): 1300 nM | IC50 (MCF7): 230 nM | inhibition (Tubulin (Homo sapiens)): 24%

SMILES: COc1cccc(-n2cc(C(=O)c3cc(OC)c(OC)c(OC)c3)c(-c3ccccc3)c2)c1
IC50 (Tubulin): 1600 nM | IC50 (MCF7): 500 nM | inhibition (Tubulin (Homo sapiens)): 25%

SMILES: COc1cc(C(=O)c2cn(-c3ccccc3)cc2-c2cccc(Cl)c2)cc(OC)c1OC
IC50 (Tubulin): 2300 nM | IC50 (MCF7): 540 nM | inhibition (Tubulin (Homo sapiens)): 7.5%

SMILES: COc1cc(C(=O)c2cn(-c3ccccc3)cc2-c2cccc([N+](=O)[O-])c2)cc(OC)c1OC
IC50 (Tubulin): 940 nM | IC50 (MCF7): 50 nM | inhibition (Tubulin (Homo sapiens)): 12%

SMILES: COc1cc(C(=O)c2cn(-c3ccccc3)cc2-c2c(F)cc(F)cc2F)cc(OC)c1OC
IC50 (Tubulin): 510 nM | IC50 (MCF7): 180 nM | inhibition (Tubulin (Homo sapiens)): 27%

SMILES: COc1cc(C(=O)c2cn(-c3cccc(C)c3)cc2-c2ccc([N+](=O)[O-])cc2)cc(OC)c1OC
IC50 (Tubulin): > 20000 nM | IC50 (MCF7): 780 nM | inhibition (Tubulin (Homo sapiens)): 10%

SMILES: COc1cc(C(=O)c2cn(-c3ccccc3)cc2-c2ccccc2Cl)cc(OC)c1OC
IC50 (Tubulin): 630 nM | IC50 (MCF7): 76 nM | inhibition (Tubulin (Homo sapiens)): 50%

SMILES: COc1cc(C(=O)c2cn(-c3cccc(C)c3)cc2-c2ccccc2Cl)cc(OC)c1OC
IC50 (Tubulin): 710 nM | IC50 (MCF7): 420 nM | inhibition (Tubulin (Homo sapiens)): 39%

SMILES: COc1cc(C(=O)c2cn(-c3cccc(F)c3)cc2-c2ccccc2[N+](=O)[O-])cc(OC)c1OC
IC50 (Tubulin): 1100 nM | IC50 (MCF7): 190 nM | inhibition (Tubulin (Homo sapiens)): 41%

Continued, in another order:

IC50 (Tubulin): 500 nM | inhibition (Tubulin (Homo sapiens)): 90%
SMILES: COc1cc(C(=O)c2cn(-c3ccc(F)cc3)cc2-c2ccc(N)cc2)cc(OC)c1OC
IC50 (MCF7): 12 nM | IC50 (KU812 cell line): 18 nM | IC50 [1]: 20 nM | IC50 [2]: 22 nM | IC50 (KBM5 [3]): 25 nM | IC50 (KBM5 [4]): 26 nM | Emax [5]: 37.1% | IC50 [5]: 20 to 20.1 nM | inhibition (Homo sapiens): Dose-dependent effect | Emax (U-87 MG): 32% | IC50 (U-87 MG): 45.8 to 46 nM | inhibition (U-87 MG): Dose-dependent effect | Emax (T98G): 31% | IC50 (T98G): 21.8 to 22 nM | inhibition (T98G): Dose-dependent effect | IC50 [6]: 288 nM | IC50 [7]: 178 nM | inhibition (HCT-116): Dose-dependent effect | IC50 (HCT-116): 36 nM | inhibition (HT-29): Dose-dependent effect | IC50 (HT-29): 35 nM | inhibition (SW480): Dose-dependent effect | IC50 (SW480): 167 nM | inhibition (SW-620): Dose-dependent effect | IC50 (SW-620): 47 nM | IC50 (T-24): 48 nM | Activity (PBMC): Non-Toxic

IC50 (Tubulin): 520 nM | inhibition (Tubulin (Homo sapiens)): 69%
SMILES: COc1cc(C(=O)c2cn(-c3ccc(N)cc3)cc2-c2ccccc2[N+](=O)[O-])cc(OC)c1OC
IC50 (MCF7): 53 nM

IC50 (Tubulin): 3300 nM | inhibition (Tubulin (Homo sapiens)): 18%
SMILES: COc1cc(C(=O)c2cn(-c3ccc([N+](=O)[O-])cc3)cc2-c2ccccc2)cc(OC)c1OC
IC50 (MCF7): 4000 nM

IC50 (Tubulin): 590 nM | inhibition (Tubulin (Homo sapiens)): 79%
SMILES: COc1cc(C(=O)c2cn(-c3ccc(N)cc3)cc2-c2ccccc2F)cc(OC)c1OC
IC50 (MCF7): 28 nM

IC50 (Tubulin): 1200 nM | inhibition (Tubulin (Homo sapiens)): 23%
SMILES: COc1cc(C(=O)c2cn(-c3ccccc3)cc2-c2ccc(Cl)cc2)cc(OC)c1OC
IC50 (MCF7): 290 nM

IC50 (Tubulin): > 20000 nM | inhibition (Tubulin (Homo sapiens)): 11%
SMILES: COc1cc(C(=O)c2cn(-c3ccc(F)cc3)cc2-c2cccc([N+](=O)[O-])c2)cc(OC)c1OC
IC50 (MCF7): 440 nM

IC50 (Tubulin): 870 nM | inhibition (Tubulin (Homo sapiens)): 59%
SMILES: COc1cc(C(=O)c2cn(-c3ccc(N)cc3)cc2-c2cccc(N)c2)cc(OC)c1OC
IC50 (MCF7): 78 nM

IC50 (Tubulin): 660 nM | inhibition (Tubulin (Homo sapiens)): 78%
SMILES: COc1cc(C(=O)c2cn(-c3ccc(Br)cc3)cc2-c2ccccc2)cc(OC)c1OC
IC50 (MCF7): 20 nM

IC50 (Tubulin): 680 nM | inhibition (Tubulin (Homo sapiens)): 46%
SMILES: COc1cc(C(=O)c2cn(-c3ccc(F)cc3)cc2-c2ccccc2[N+](=O)[O-])cc(OC)c1OC
IC50 (MCF7): 38 nM

IC50 (Tubulin): 1700 nM | inhibition (Tubulin (Homo sapiens)): 42%
SMILES: COc1cc(C(=O)c2cn(-c3ccc(Cl)cc3)cc2-c2ccccc2)cc(OC)c1OC
IC50 (MCF7): 140 nM
